# Experimental data: ChEMBL document CHEMBL2046313, “Discovery and evaluation of a non-Zn chelating, selective matrix metalloproteinase 13 (MMP-13) inhibitor for potential intra-articular treatment of osteoarthritis” (J Med Chem, 2012)
# What was measured:
# Plasma [1] = assay: Drug uptake in Sprague-Dawley rat plasma at 0.5 mg/kg, ia measured after 8 weeks; type: ADME, organism-based; parameters: dose 0.5 mg/kg; conditions: in vivo, other, 1344 h, BLD = below limit of detection
# [2] = biological target: T1, A disintegrin and metalloproteinase with thrombospondin motifs 4 (Homo sapiens, UniProt O75173); assay: Inhibition of human recombinant aggrecanase 1 using aggrecan-IGD as substrate measured after 15 mins by ELISA
# T1 sequence (O75173 whole entry): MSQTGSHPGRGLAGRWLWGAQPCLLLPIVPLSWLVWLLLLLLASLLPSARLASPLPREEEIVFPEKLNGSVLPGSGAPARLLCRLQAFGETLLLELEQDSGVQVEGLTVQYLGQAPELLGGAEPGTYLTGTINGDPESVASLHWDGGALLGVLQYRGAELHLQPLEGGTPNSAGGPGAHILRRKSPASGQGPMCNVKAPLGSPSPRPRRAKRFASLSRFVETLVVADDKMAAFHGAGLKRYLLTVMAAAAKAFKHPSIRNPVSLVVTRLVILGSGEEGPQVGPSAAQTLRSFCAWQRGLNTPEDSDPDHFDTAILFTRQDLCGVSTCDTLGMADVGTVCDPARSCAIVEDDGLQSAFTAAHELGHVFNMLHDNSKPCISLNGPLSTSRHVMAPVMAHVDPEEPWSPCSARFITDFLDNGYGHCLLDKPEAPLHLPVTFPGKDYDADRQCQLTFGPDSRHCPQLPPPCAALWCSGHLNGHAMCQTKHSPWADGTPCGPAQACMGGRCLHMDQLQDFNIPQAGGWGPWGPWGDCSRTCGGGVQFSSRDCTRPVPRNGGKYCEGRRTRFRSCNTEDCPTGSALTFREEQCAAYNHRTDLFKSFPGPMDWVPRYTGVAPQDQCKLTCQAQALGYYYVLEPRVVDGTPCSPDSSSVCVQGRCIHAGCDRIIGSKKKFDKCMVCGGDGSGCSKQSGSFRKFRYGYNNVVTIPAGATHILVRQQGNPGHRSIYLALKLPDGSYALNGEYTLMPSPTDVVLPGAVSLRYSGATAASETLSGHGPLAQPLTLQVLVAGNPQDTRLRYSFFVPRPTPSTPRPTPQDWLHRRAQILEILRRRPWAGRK
# In short: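 Aggrecanase-1 was run in 50 mM Tris-HCl pH 7.5, 150 mM NaCl, 5 mM CaCl₂, 0.05% Brij-35, with 100 nM recombinant human aggrecan interglobular domain as substrate, for 15 min at 37 °C. The reaction was stopped with EDTA, and ARGSVIL neoepitopes were quantified by ELISA.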
# [3] = biological target: Disintegrin and metalloproteinase domain-containing protein 17 (Homo sapiens, UniProt P78536); assay: Inhibition of human recombinant TACE using MCA-Pro-Leu-Ala-Gln-Ala-Val-Dpa-Arg-Ser-Ser-Ser-Arg-NH2 as substrate preincubated for 10 mins measured by fluorescence analysis
# Chain of Disintegrin and metalloproteinase domain-containing protein 17 (P78536 whole entry, the tested form may be a part): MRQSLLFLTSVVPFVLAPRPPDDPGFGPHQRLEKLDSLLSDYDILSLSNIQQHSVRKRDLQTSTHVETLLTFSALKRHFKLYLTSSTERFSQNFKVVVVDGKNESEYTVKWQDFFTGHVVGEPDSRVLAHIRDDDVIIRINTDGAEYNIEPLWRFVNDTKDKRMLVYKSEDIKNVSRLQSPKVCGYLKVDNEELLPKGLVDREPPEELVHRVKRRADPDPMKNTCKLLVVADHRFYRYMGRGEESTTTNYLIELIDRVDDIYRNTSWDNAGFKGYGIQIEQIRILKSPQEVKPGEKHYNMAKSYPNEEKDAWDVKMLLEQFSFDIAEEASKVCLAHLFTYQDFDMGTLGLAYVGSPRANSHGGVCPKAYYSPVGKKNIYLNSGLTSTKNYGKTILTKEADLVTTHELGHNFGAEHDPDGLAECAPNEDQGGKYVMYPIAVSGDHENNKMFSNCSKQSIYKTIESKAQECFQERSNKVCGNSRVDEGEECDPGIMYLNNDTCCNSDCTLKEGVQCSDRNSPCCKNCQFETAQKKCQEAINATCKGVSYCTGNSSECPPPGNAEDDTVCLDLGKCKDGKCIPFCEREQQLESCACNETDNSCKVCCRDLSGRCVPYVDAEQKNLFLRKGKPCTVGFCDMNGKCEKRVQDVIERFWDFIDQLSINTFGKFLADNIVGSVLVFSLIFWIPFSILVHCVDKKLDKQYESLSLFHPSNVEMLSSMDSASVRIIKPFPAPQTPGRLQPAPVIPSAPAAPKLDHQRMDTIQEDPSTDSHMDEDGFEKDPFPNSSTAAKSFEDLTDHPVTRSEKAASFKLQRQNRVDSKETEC
# In short: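 Recombinant human TACE was assayed with its fluorogenic peptide substrate in 25 mM Tris-HCl pH 9, 1.25 μM Zn(OAc)₂, 0.005% Brij-35. Enzyme was 1–10 nM and substrate 4–10 μM. Enzyme was preincubated 10 min with varying inhibitor concentrations, and IC50 came from at least duplicate runs.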
# [4] = Drug uptake in Sprague-Dawley rat synovial lavage at 0.5 mg/joint measured on day 56; type: ADME; conditions: in vivo, other, BLD = below limit of detection
# [5] = biological target: 72 kDa type IV collagenase (Homo sapiens, UniProt P08253); assay: Inhibition of human recombinant MMP2 using MCA-Pro-Leu-Gly-Leu-Dpa-Ala-Arg-NH2.AcOH as substrate preincubated for 10 mins measured by fluorescence analysis
# Chain of 72 kDa type IV collagenase (P08253 whole entry, the tested form may be a part): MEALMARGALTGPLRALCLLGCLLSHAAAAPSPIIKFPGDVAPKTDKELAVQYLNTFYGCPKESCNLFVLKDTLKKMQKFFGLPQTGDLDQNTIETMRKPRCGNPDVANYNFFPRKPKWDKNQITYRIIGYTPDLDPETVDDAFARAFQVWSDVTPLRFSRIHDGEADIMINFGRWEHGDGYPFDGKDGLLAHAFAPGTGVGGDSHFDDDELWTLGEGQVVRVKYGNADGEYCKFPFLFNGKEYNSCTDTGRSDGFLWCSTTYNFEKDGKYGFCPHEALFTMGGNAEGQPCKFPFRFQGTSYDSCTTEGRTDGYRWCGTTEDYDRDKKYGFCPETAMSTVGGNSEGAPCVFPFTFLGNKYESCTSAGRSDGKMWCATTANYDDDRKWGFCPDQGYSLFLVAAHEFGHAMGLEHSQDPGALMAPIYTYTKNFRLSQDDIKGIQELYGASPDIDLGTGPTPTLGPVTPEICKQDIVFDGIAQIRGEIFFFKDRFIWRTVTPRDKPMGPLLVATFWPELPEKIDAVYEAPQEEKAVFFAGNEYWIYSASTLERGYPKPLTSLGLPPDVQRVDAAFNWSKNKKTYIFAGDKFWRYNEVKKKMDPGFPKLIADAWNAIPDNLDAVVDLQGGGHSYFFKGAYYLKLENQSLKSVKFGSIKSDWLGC
# In short: (§1)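 Catalytic domains of recombinant human MMPs were assayed with fluorogenic OmniMMP substrate in 50 mM Tris-HCl pH 7.5, 150 mM NaCl, 5 mM CaCl₂, 0.05% Brij-35. Enzyme was 1–10 nM and substrate 4–10 μM, optimized per assay. Enzyme was preincubated 10 min with varying inhibitor concentrations, and IC50 was calculated from runs done at least in duplicate.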
# [6] = biological target: Matrix metalloproteinase-9 (Homo sapiens, UniProt P14780); assay: Inhibition of human recombinant MMP9 using MCA-Pro-Leu-Gly-Leu-Dpa-Ala-Arg-NH2.AcOH as substrate preincubated for 10 mins measured by fluorescence analysis; in short: as §1
# Chain of Matrix metalloproteinase-9 (P14780 whole entry): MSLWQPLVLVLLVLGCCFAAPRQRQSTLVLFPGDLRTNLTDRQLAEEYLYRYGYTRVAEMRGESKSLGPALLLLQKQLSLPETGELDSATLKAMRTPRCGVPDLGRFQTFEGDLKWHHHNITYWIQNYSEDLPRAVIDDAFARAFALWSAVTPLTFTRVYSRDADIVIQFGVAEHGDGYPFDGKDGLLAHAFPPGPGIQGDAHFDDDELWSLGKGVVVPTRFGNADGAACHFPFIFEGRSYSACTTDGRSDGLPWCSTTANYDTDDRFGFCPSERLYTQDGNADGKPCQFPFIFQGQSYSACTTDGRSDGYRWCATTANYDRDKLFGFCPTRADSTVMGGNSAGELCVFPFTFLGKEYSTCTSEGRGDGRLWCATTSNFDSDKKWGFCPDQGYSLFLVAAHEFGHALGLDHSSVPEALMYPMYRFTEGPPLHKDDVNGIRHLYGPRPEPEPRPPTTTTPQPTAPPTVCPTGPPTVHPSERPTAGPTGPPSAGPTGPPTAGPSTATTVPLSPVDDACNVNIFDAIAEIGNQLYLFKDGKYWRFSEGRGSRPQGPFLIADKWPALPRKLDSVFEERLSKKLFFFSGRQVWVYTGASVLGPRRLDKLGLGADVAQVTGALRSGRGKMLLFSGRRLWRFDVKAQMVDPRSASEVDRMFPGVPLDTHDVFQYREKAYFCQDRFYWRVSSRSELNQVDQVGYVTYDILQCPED
# Rattus norvegicus [7] = organism: Rattus norvegicus; assay: Chondroprotective activity in Sprague-Dawley rat cartilage assessed as inhibition of MMP13-mediated C1,C2 release at 0.5 mg/joint, ia measured on day 14 by ELISA; type: functional
# In short: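 Male Sprague-Dawley rats (175−200 g, three per group) received one IA injection of 50 μL PBS holding 10 mg/mL suspension (sonicated, vortexed) into right knee. They were killed at 1, 7, 14 or 21 days, and tibial cartilage was collected. Cartilage was then challenged with 10 μg/mL APMA-activated human MMP-13 for 24 h at 37 °C in Tris pH 7.5. The reaction was stopped with 10 mM EDTA, and released C1,2C was measured by ELISA. Vehicle cartilage incubated with or without MMP-13 defined 100% and 0%.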
# Matrilysin = biological target: T2, Matrilysin (Homo sapiens, UniProt P09237); assay: Inhibition of human recombinant MMP7 using MCA-Pro-Leu-Gly-Leu-Dpa-Ala-Arg-NH2.AcOH as substrate preincubated for 10 mins measured by fluorescence analysis; in short: as §1
# T2 sequence (P09237 whole entry): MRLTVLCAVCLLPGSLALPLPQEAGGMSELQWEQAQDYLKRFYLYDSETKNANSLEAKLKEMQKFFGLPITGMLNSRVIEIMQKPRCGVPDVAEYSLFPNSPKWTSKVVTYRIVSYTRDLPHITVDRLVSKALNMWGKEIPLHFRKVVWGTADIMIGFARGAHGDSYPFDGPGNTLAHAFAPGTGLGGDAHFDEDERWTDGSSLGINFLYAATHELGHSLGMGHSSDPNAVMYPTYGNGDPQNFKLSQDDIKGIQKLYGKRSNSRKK
# [8] = Drug uptake in Sprague-Dawley rat cartilage at 0.5 mg/joint measured after 21 days; type: ADME, tissue-based, Cartilage tissue; conditions: read-out: Drug uptake
# Plasma [9] = assay: Drug uptake in Sprague-Dawley rat plasma at 0.5 mg/joint measured after 8 weeks; type: ADME, cell-free; conditions: other, 1344 h, BLD = below limit of detection
# Rattus norvegicus [10] = assay: Toxicity in Sprague-Dawley rat assessed as joint irritation at 0.5 mg/kg, ia measured after 3 weeks; type: organism-based; parameters: dose 0.5 mg/kg; conditions: in vivo, other, 504 h
# Collagenase 3 = Collagenase 3 (Homo sapiens, UniProt P45452); assay: Inhibition of human recombinant MMP13 using MCA-Pro-Cha-Gly-Nva-His-Ala-Dpa-NH2 as substrate preincubated for 10 mins measured by fluorescence analysis
# In short: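 Catalytic domain of recombinant human MMP-13 was assayed with fluorogenic substrate in 50 mM Tris-HCl pH 7.5, 150 mM NaCl, 5 mM CaCl₂, 0.05% Brij-35. Enzyme was 1–10 nM and substrate 4–10 μM. It was preincubated 10 min with varying inhibitor concentrations, and IC50 came from at least duplicate runs.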
# Rattus norvegicus [11] = organism: Rattus norvegicus; assay: Toxicity in Sprague-Dawley rat assessed as impaired use of limbs at 0.5 mg/joint measured on day 56; type: organism-based; conditions: in vivo, other
# Rattus norvegicus [12] = assay: Toxicity in Sprague-Dawley rat assessed as adverse effects at 0.5 mg/kg, ia measured after 48 hrs; type: organism-based; parameters: dose 0.5 mg/kg; conditions: in vivo, other
# Rattus norvegicus [13] = assay: Toxicity in Sprague-Dawley rat assessed as adverse effects at 0.5 mg/kg, ia measured after 3 weeks; type: organism-based; parameters: dose 0.5 mg/kg; conditions: in vivo, other, 504 h
# [14] = biological target: Macrophage metalloelastase (Homo sapiens, UniProt P39900); assay: Inhibition of human recombinant MMP12 using MCA-Pro-Leu-Gly-Leu-Dpa-Ala-Arg-NH2.AcOH as substrate preincubated for 10 mins measured by fluorescence analysis; in short: as §1
# Chain of Macrophage metalloelastase (P39900 whole entry): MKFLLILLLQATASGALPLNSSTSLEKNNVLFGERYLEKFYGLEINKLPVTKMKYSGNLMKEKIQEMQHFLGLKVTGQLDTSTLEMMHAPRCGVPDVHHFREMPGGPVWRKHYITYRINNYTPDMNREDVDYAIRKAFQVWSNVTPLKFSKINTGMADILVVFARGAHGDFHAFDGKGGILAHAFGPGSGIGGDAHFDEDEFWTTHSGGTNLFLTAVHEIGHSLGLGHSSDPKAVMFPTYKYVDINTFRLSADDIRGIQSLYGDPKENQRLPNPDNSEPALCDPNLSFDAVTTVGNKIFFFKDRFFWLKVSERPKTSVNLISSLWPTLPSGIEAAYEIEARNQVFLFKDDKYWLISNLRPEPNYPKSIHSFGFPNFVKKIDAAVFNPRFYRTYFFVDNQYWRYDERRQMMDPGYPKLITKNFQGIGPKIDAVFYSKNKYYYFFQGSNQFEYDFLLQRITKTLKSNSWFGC
# Plasma [15] = assay: Drug uptake in Sprague-Dawley rat plasma at 100 mg/kg, ip measured after 8 weeks; type: ADME, organism-based; parameters: dose 100 mg/kg, route intraperitoneal; conditions: in vivo, 1344 h, BLD = below limit of detection
smiles,measurement,setting,value
Cc1c(C(=O)O)ccc2c1CC[C@@H]2NC(=O)c1cc(C(=O)NCc2ccc3c(c2)NC(=O)CO3)nc2ccnn12,Cp,Plasma [1],BLD
same,IC50,[2],2400 nM
same,IC50,[3],> 20000 nM
same,Drug uptake,[4],BLD
same,IC50,[5],> 20000 nM
same,IC50,[6],> 20000 nM
same,inhibition (INH),Rattus norvegicus [7],100%
same,IC50,Matrilysin,> 20000 nM
same,concentration at 504 h,[8],4.09 µM
same,Cp,Plasma [9],BLD
same,Activity,Rattus norvegicus [10],Non-toxic
same,IC50,Collagenase 3,0.03 nM
same,Activity,Rattus norvegicus [11],Non-toxic
same,Activity,Rattus norvegicus [12],Non-toxic
same,Activity,Rattus norvegicus [13],Non-toxic
same,IC50,[14],655 nM
same,Cp,Plasma [15],BLD
